Laboratory results taken from ChEMBL document CHEMBL2021915, “Synthesis, characterization and biological activity of hydroxyl-bisphosphonic analogs of bile acids” (Eur J Med Chem, 2012).
Calls of active or inactive are those of the source. The rule behind the calls is not given here.

Columns and labels:
Hydroxyapatite [1] = experiment: Binding affinity to hydroxyapatite assessed as unadsorbed compound level at 20 mg after 48 hrs using 5 mg/ml of hydroxyapatite by NMR analysis relative to control
In short: (§1)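 Bisphosphonate salt dissolved in bidistilled water, pH adjusted to 7.4, and magnetically stirred at 25 °C for the hydroxyapatite adsorption test.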

[2] = Distribution coefficient, log D of the compound at pH 7.4; assay type: physicochemical; conditions: octanol/water
In short: (§2)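 Log D values were obtained by calculation, not by experimental partitioning.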

Hydroxyapatite [3] = experiment: Binding affinity to hydroxyapatite assessed as unadsorbed compound level at 20 mg after 96 hrs using 10 mg/ml of hydroxyapatite by NMR analysis relative to control; in short: as §1
Hydroxyapatite [4] = experiment: Binding affinity to hydroxyapatite assessed as unadsorbed compound level at 20 mg after 24 hrs using 2.5 mg/ml of hydroxyapatite by NMR analysis relative to control; in short: as §1
[5] = Distribution coefficient, log D of the compound at pH 1.5; assay type: physicochemical; conditions: octanol/water; in short: as §2
Hydroxyapatite [6] = experiment: Binding affinity to hydroxyapatite assessed as unadsorbed compound level at 20 mg after 72 hrs using 7.5 mg/ml of hydroxyapatite by NMR analysis relative to control; in short: as §1
Hydroxyapatite [7] = experiment: Binding affinity to hydroxyapatite assessed as unadsorbed compound level at 20 mg after 3 hrs using 2.5 mg/ml of hydroxyapatite by NMR analysis relative to control; in short: as §1
Hydroxyapatite [8] = experiment: Binding affinity to hydroxyapatite assessed as unadsorbed compound level at 40 mg after 72 hrs using 7.5 mg/ml of hydroxyapatite by NMR analysis relative to control
In short: (§3)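 Compound (about 40 mg) dissolved in 10 mL bidistilled water, pH adjusted to 7.4, stirred at 25 °C in a capped vial with hydroxyapatite; remaining unadsorbed compound in solution followed over time by NMR signal relative to starting signal.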

Hydroxyapatite [9] = experiment: Binding affinity to hydroxyapatite assessed as unadsorbed compound level at 40 mg after 48 hrs using 5 mg/ml of hydroxyapatite by NMR analysis relative to control; in short: as §3
PBMC [10] = experiment: Inhibition of osteoclastogenesis in human osteoclasts obtained from PBMC assessed as formation of TRAPC positive multinucleated cells at 10^-5 to 10^-9 M after 7 days; assay type: functional, cell-based
In short: (§4)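 Human PBMC from buffy coats (Ficoll), adherent monocytes at 3 × 10^6 cells/cm2 differentiated in DMEM/10% FBS with 25% SH-SY5Y conditioned supernatant, compound (10^-5, 10^-7, 10^-9 M) added with differentiation medium for 7 days. TRACP-positive multinucleated cells counted after fixation and TRACP staining; untreated differentiated cultures = 100%. Duplicates; 4 cultures from two donors.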

Hydroxyapatite [11] = experiment: Binding affinity to hydroxyapatite assessed as unadsorbed compound level at 40 mg after 24 hrs using 2.5 mg/ml of hydroxyapatite by NMR analysis relative to control; in short: as §3
Hydroxyapatite [12] = experiment: Binding affinity to hydroxyapatite assessed as unadsorbed compound level at 40 mg after 96 hrs using 10 mg/ml of hydroxyapatite by NMR analysis relative to control; in short: as §3
Osteoclast = experiment: Induction of apoptosis in human multinucleated osteoclasts obtained from PBMC assessed as formation of apoptotic nuclear bodies at 10^-5 M after 7 days by Hoechst 33258 staining; assay type: functional, cell-based
In short: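 PBMC-derived osteoclasts (7 days in SH-SY5Y-conditioned differentiation medium) then exposed to compound (10^-5, 10^-7, 10^-9 M) for a further 7 days. Fixed, stained with phalloidin-TRITC (F-actin rings) and Hoechst 33258; multinucleated cells with apoptotic nuclear bodies counted over whole well at 40×, as % of multinucleated TRACP-positive cells. 4 cultures, two donors.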

Hydroxyapatite [13] = experiment: Binding affinity to hydroxyapatite assessed as unadsorbed compound level at 40 mg after 3 hrs using 2.5 mg/ml of hydroxyapatite by NMR analysis relative to control; in short: as §3
[14] = Solubility of the compound in L929 cell culture medium; assay type: physicochemical
PBMC [15] = experiment: Inhibition of osteoclastogenesis in human osteoclasts obtained from PBMC assessed as formation of TRAPC positive multinucleated cells at 10^-5 M after 7 days; assay type: functional, cell-based; in short: as §4
L929 [16] = experiment: Cytotoxicity against mouse L929 cells assessed as cell viability after 72 hrs by neutral-red uptake assay; assay type: cell-based; conditions: l929, 72 h
In short: (§5)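 L929 mouse fibroblasts in MEM/10% FCS, 0.8 × 10^3 cells/well, adhered 24 h, then exposed to serial dilutions (10^-4 to 10^-10 M; 10^-2 M PBS pH 7.4 stocks) for 72 h. Neutral red 2 h at 37 °C, extracted with ethanol/acetic acid, OD 540 nm, blank-subtracted; ratio to medium-only control. Triplicate wells, 9 experiments.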

L929 [17] = experiment: Cytotoxicity against mouse L929 cells assessed as cell viability at 10^-4 to 10^-5 M after 72 hrs by neutral-red uptake assay relative to neridronate; assay type: cell-based; conditions: l929, 72 h; in short: as §5

For `O=P(O)(O)C(Cl)(Cl)P(=O)(O)O` [CLODRONIC ACID], the Activity (Hydroxyapatite [1]) was 100%, the logD [2] was -5.04 and the Activity (Hydroxyapatite [3]) was 93%. The Activity (Hydroxyapatite [4]) was 100%, the logD [5] was -1.32 and the Activity (Hydroxyapatite [6]) was 96%. It also gave an Activity (Hydroxyapatite [7]) of 100%.

In the case of `C[C@H](CCC(O)(P(=O)(O)O)P(=O)(O)O)[C@H]1CC[C@H]2[C@@H]3[C@H](O)C[C@@H]4C[C@H](O)CC[C@]4(C)[C@H]3CC[C@]12C` [listing 1 of 2 here], the Activity (Hydroxyapatite [8]) is reported as 12%, the Activity (Hydroxyapatite [9]) is reported as 32% and the inhibition (PBMC [10]) is reported as “Active”. The Activity (Hydroxyapatite [11]) was 64%, the Activity (Hydroxyapatite [12]) was 3% and the Activity (Osteoclast) was “Active”. It also gave an Activity (Hydroxyapatite [13]) of 91%.

With `C[C@H](CCC(O)(P(=O)([O-])O)P(=O)([O-])O)[C@H]1CC[C@H]2[C@@H]3[C@@H](O)C[C@@H]4C[C@H](O)CC[C@]4(C)[C@H]3CC[C@]12C.[Na+].[Na+]` the solubility [14] was “Insoluble”.

With `C[C@H](CCC(=O)O)[C@H]1CC[C@H]2[C@@H]3[C@H](O)C[C@@H]4C[C@H](O)CC[C@]4(C)[C@H]3CC[C@]12C` the inhibition (PBMC [15]) was “Active” and the Activity (Osteoclast) was “Active”.

For `C[C@H](CCC(O)(P(=O)([O-])O)P(=O)([O-])O)[C@H]1CC[C@H]2[C@@H]3[C@H](O)C[C@@H]4C[C@H](O)CC[C@]4(C)[C@H]3C[C@H](O)[C@]12C.[Na+].[Na+]`, the solubility [14] was “Insoluble”.

`C[C@H](CCC(O)(P(=O)(O)O)P(=O)(O)O)[C@H]1CC[C@H]2[C@@H]3[C@H](O)C[C@@H]4C[C@H](O)CC[C@]4(C)[C@H]3CC[C@]12C` [listing 2 of 2 here] showed a logD ([2]; read-out: logD) of -3.34 and a logD [5] of 0.44.

Work on `C[C@H](CCC(O)(P(=O)(O)O)P(=O)(O)O)[C@H]1CC[C@H]2[C@@H]3[C@H](O)C[C@@H]4C[C@H](O)CC[C@]4(C)[C@H]3C[C@H](O)[C@]12C` yielded a logD [2] of -4.53 and a logD [5] of -0.76.

For `C[C@H](CCC(O)(P(=O)([O-])O)P(=O)([O-])O)[C@H]1CC[C@H]2[C@@H]3[C@H](O)C[C@@H]4C[C@H](O)CC[C@]4(C)[C@H]3CC[C@]12C.[Na+].[Na+]`, the Activity (L929 [16]) was “Dose-dependent effect” and the Activity (L929 [17]) was “Non-toxic”.

For `C[C@H](CCC(O)(P(=O)(O)O)P(=O)(O)O)[C@H]1CC[C@H]2[C@@H]3[C@@H](O)C[C@@H]4C[C@H](O)CC[C@]4(C)[C@H]3CC[C@]12C`, the logD ([2]; read-out: logD) was -3.34 and the logD [5] was 0.44.

For `NCCCCCC(O)(P(=O)(O)O)P(=O)(O)O` [NERIDRONIC ACID], the Activity (L929 [16]) was “Dose-dependent effect”, the inhibition (PBMC [10]) was “Active” and the Activity (Hydroxyapatite [1]) was 85%. The Activity (Hydroxyapatite [3]) was 67%, the Activity (Hydroxyapatite [4]) was 96% and the Activity (Hydroxyapatite [6]) was 82%. The Activity (Osteoclast) was “Active” and the Activity (Hydroxyapatite [7]) was 98%.
